Source: ChEMBL document CHEMBL4428030, “Design and Synthesis of Structure-Simplified Derivatives of Gonytolide for the Promotion of Innate Immune Responses” (J Nat Prod, 2016)
Active and inactive are the calls of the source. The rule behind the calls is not given here.

Columns and labels:
[1] = Cytotoxicity against Drosophila melanogaster S2 cells assessed as reduction in cell viability at 10 ug/ml by WST8 assay; type: cell-based
Outline: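 S2 cells kept at 25 °C in Schneider's medium with 10% FBS and 1% antibiotics/antimycotics. Viability read by colorimetric WST-8 conversion.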

Drosophila [2] = assay: Stimulation of innate immune response in Drosophila third-instar larvae assessed as DAP-type peptidoglycans-mediated Dpt-LacZ activation at 10 ug/ml after 12 hrs by beta-galactosidase reporter gene assay; type: functional, organism-based
Outline: (§1)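 Opened third-instar Dpt-lacZ larvae cultured whole in Schneider's medium with 20% FBS and 1% antibiotics/antimycotics, 25 °C, six larvae per condition as replicates. Compound added from DMSO together with 100 ng/mL E. coli peptidoglycan for 12 h. Each larva sonicated in phosphate buffer (60 mM Na2HPO4, 40 mM NaH2PO4, 10 mM KCl, 1 mM MgCl2) and spun 10000g, 4 °C, 10 min. Supernatant β-galactosidase normalized to total protein.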

HUVEC = assay: Stimulation of innate immune response in HUVEC assessed as increase in TNFalpha-stimulated IL-8 production at 10 ug/ml preincubated for 3 hrs followed by TNFalpha stimulation measured after 12 hrs by ELISA; type: functional, cell-based; settings: Homo sapiens
Outline: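 HUVECs grown in EGM-2 at 37 °C, 5% CO2. Cells preincubated ±compound for 3 h, then given 11 μL of 10 ng/mL hTNF-α (stock added to 100 μL well). Supernatants collected after a further 12 h for ELISA.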

Drosophila [3] = assay: Stimulation of innate immune response in Drosophila third-instar larvae assessed as DAP-type peptidoglycans-mediated Dpt-LacZ activation at 1 to 10 ug/ml after 12 hrs by beta-galactosidase reporter gene assay; type: functional, organism-based; outline: as §1
Drosophila [4] = assay: Stimulation of innate immune response in Drosophila third-instar larvae assessed as DAP-type peptidoglycans-mediated Dpt-LacZ activation at 10 ug/ml after 12 hrs by beta-galactosidase reporter gene assay relative to control; type: functional; outline: as §1

Row | SMILES | Activity [1] | Activity (Drosophila [2]) | Activity (HUVEC) | Activity (Drosophila [3]) | fold change (FC) (Drosophila [4])
1 | COc1ccc(-c2cc(=O)c3c(OC)cc(C)c(-c4c(C)cc(OC)c5c(=O)cc(-c6ccc(OC)cc6)oc45)c3o2)cc1 | Non-Toxic | Active | Active |  | 
2 | COc1cc(C)c(-c2c(C)cc(OC)c3c(=O)cc(CCCCOC(C)=O)oc23)c2oc(CCCCOC(C)=O)cc(=O)c12 | Non-Toxic | Active |  |  | 
3 | COC(=O)CCCc1cc(=O)c2c(OC)cc(C)c(-c3c(C)cc(OC)c4c(=O)cc(CCCC(=O)OC)oc34)c2o1 | Non-Toxic | Active | Active |  | 
4 | COc1cc(C)c(-c2c(C)cc(OC)c3c(=O)cc(CCCCO)oc23)c2oc(CCCCO)cc(=O)c12 |  |  |  | inactive | 
5 | COC(=O)[C@]1([C@@H]2CCC(=O)O2)CC(=O)c2c(O)cc(C)c(-c3c(C)cc(O)c4c3O[C@@](C(=O)OC)([C@@H]3CCC(=O)O3)CC4=O)c2O1 |  |  | Active | Dose-dependent effect | >3
